Results from different studies.
Protocols differ between the studies behind these lines. pEC50, pIC50: −log10 of the molar value.
Cell line: Jurkat
Observed: cell growth or viability

Cc1cc2c(cc1N1C(=O)c3cccc4c(CCCO)ccc(c34)C1=O)n(C)c(=O)n2C (racemic) — GI50 (resazurin): 3.9 µM
O=C(/C=C/C=C/c1ccc2c(c1)OCO2)N1CCCCC1 — IC50 (MTT; 48 h): > 50 µg/mL
CCCCCCCCCCCCNC(=S)NCCCC[C@H](NS(C)(=O)=O)C(=O)N[C@H](C)C(=O)N[C@@H](CCCNC(=N)N)C(=O)N1CCOCC1 — pEC50 (MTT; 72 h): 4.19 to 4.45
N#CCCC1=CC2C=CC=CC1C2C1CCCCC1=O (centres unmarked) — pIC50 (flow cytometry): 7.12
CCCON(Cc1ccc(C(=O)NO)cc1)C(=O)Nc1ccc(N(C)C)cc1 — pIC50 (ATP luminescence; 72 h): 5.28
CCCCCCCCCCCCNC(=O)NCCCC[C@H](NS(C)(=O)=O)C(=O)N[C@H](C)C(=O)N[C@@H](CCCNC(=N)N)C(N)=O — pEC50 (MTT; 72 h): 4.39 to 4.60
Cc1cc(=O)n(C)c2cc(N3C(=O)CC[C@H](NS(=O)(=O)CC(C)C)[C@H]3c3ccc(Cl)cc3)ccc12 — pEC50 (7 days): 4.98
O=C1CCCCC1C1C2C=CC=CC1C(CCN1C(=O)c3ccccc3C1=O)=C2 (centres unmarked) — pIC50 (flow cytometry): 7.59
C[C@H](O)C(=O)CCCCCCC(=O)Nc1cccc(-c2cn(-c3ccccc3)nn2)c1 — pIC50 (thymidine uptake): 5.55
CCn1cc(-c2cccc(C(F)(F)F)c2)c2sc(C(=N)NC3CCS(=O)(=O)CC3)cc2c1=O — pEC50 (7 days): 5.44
CCOC(=O)CCC1=CC2C=CC=CC1C2C1CCCCC1=O (centres unmarked) — pIC50 (flow cytometry): 7.32
